This is a sample that favours compounds with a hit; in the whole collection about 11% have one here.
G6PDH CS = L. mesenteroides G6PDH inhibitors, counter-screen for G6PDH-coupled screening assays, biochemical, Leuconostoc mesenteroides enzyme | inhibition, % at 5 µM | Purified L. mesenteroides G6PDH, diaphorase/resazurin coupled fluorescence, 45 min | hit rate 0.12% among 200,000 | glucose-6-phosphate dehydrogenase [Leuconostoc mesenteroides] | AID 1020, 2008
Diaph act CS = compounds boosting diaphorase resazurin reduction – biochemical, uHTS, resorufin fluorescence, counter-screen for diaphorase-coupled primary assays, primary screen. hit rate 0.005% among 190,000. activation factor at 20 µM. Diaphorase/resazurin coupled assay, 16 min; stronger effect = higher value; 1 = vehicle wells, 0 = NADH-free wells;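 active = diaphorase activity raised at least twofold by the compound at 20 µM; inactive = activation factor below 2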
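Material: Clostridium kluyveri diaphorase, purified enzyme; Quantity: enzyme 0.07 U/mL final; Medium: HEPES pH 7.4 buffer with MgCl2 and Tween 20; Dosing: single compound dose of 20 µM, 1% DMSO final; Schedule: 16 min reaction at room temperature; Measured by: red resorufin fluorescence at 544/590 nm excitation/emission.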
Diaph inh CS = diaphorase inhibitors and chemical oxidizers, primary screen, counter-screen for diaphorase-coupled primary assays, biochemical, uHTS, resorufin fluorescence. hit rate 0.69% among 190,000. diaphorase resazurin-to-resorufin fluorescence, NADH, 16 min; bacterial (C. kluyveri) enzyme, not human. AID 1217, 2008. inhibition, % at 20 µM;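 active = primary screen inhibition at 20 µM above a set limit, cut at about 50% in these data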
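Assay system: diaphorase enzyme from Clostridium kluyveri. Quantity: enzyme working solution with 0.14 U/mL diaphorase. Schedule: reaction incubation of 16 min at room temperature. Technique: resorufin fluorescence, excitation 544 nm, emission 590 nm. Controls: No-NADH positive control and DMSO neutral control.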
L major viab = Leishmania major promastigote growth inhibition, primary screen | Leishmania major promastigotes, resazurin fluorescence viability | inhibition, % at 10 µM | hit rate 9% among 200,000 | AID 1063, 2008;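 also: promastigotes grown with compound for 44 hours at 28 °C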
WT yeast gro inh = growth inhibition of WT strain, primary screen, mitochondrial fusion inhibitor project, WT and mutant strains, chemical genetic; inhibition, % at 10 µM; mitochondrial fusion phenotypic screen; hit rate 2.1% among 190,000; in the data active = inhibition above about 58%; tested in S. cerevisiae
Of the large screens only hits and unclear results are named; the others gave an inactive call. Rule as the data show it, unless noted: active = inhibition above about 50%; inactive = the rest.

C/C(=N\NC(=O)c1cccc(C)c1)c1cccc(NC(=O)c2ccco2)c1	L major viab 83
CCCCNC(=S)Nc1ccc([N+](=O)[O-])cc1	none
COc1cccc(NC(=S)Nc2cccnc2)c1	L major viab 51
c1ccc(-c2csc3ncnc(NCCCN4CCOCC4)c23)cc1	none
C/C=C/c1ccc(OCCOc2ccc(C=O)cc2)c(OC)c1	L major viab 82
CS(=O)(=O)c1cccc(NC(=O)C2CC2)c1	none
Cc1ccc(C(c2nnnn2C2CCCCC2)N(C)C2CCCCC2)cc1 (centres undefined)	L major viab 71.5, WT yeast gro inh 81.0
O=[N+]([O-])c1ccc2c(c1)C(N1CCOCC1)/C(=C/COc1ccc(Cl)cc1Cl)O2 (centres undefined)	none
CCCOC(=O)CN1C(=O)c2ccccc2C1=O	WT yeast gro inh 79
N#C/C(=C\c1ccc([N+](=O)[O-])o1)C(=O)Nc1ccc(F)cc1	none
c1ccc2c(c1)sc1nnnn12	WT yeast gro inh 66.2
CCOC(=O)c1cc(-c2ccccc2)n(CC(=O)Nc2cc(OC)cc(OC)c2)c1C	L major viab 96
Cc1cc(C)cc(NC(=S)Nc2ccc(Cl)c(Cl)c2)c1	none
COc1ccccc1/C=N/NC(=Nc1ccc(C)cc1)c1nc2ccccc2s1	none
COc1ccc(C2SCC(C(=O)NCc3ccc(F)cc3)N2C(C)=O)cc1 (centres undefined)	none
CC/C(=N\NC(=O)c1ccc2c(c1)OCO2)C12CC3CC(CC(C3)C1)C2	L major viab 98.8
CC(NC(=O)Cn1ncc(Cl)c(Cl)c1=O)C12CC3CC(CC(C3)C1)C2 (centres undefined)	L major viab 100, WT yeast gro inh 64
O=C(NCc1ccco1)c1cc([N+](=O)[O-])ccc1N1CCOCC1	none
CC(OC(=O)c1ccccc1Br)C(=O)Nc1nc(-c2cccc([N+](=O)[O-])c2)cs1 (centres undefined)	none
COc1cc([N+](=O)[O-])ccc1NC(=O)CSc1n[nH]c(C(C)C)n1	none
COc1cc(CNC(C)(C)CO)cc(Br)c1OCc1ccccc1	L major viab 80
Oc1c(N=NC(=S)Nc2ccccc2F)c2ccccc2n1Cc1cccc(Cl)c1	L major viab 83
Cc1cccc(NC(=O)Nc2cc(C)cc(C)n2)c1	none
Cc1ccc(Cn2cccc(NC(=O)NC3CCCCC3)c2=O)cc1	L major viab 85.8
OCCC1CN(C2CCN(c3ccccc3)CC2)CCN1Cc1ccc(F)c(F)c1 (centres undefined)	L major viab 93
O=C(CN1CCOc2ccccc21)N1CCCC1	none
Cc1ccc(/C=N\NC(=O)COc2ccc(C)cc2[N+](=O)[O-])cc1	none
O=C(N/N=C/c1ccc([N+](=O)[O-])o1)c1cc(-c2ccc(-c3ccccc3)cc2)nc2ccccc12	L major viab 100.3
O=C(c1ccncc1)c1ccc(N2CCN(C3CC(=O)N(Cc4ccccc4)C3=O)CC2)cc1 (centres undefined)	L major viab 98
Cn1nc(-c2ccc(Cl)cc2)c2cc(C(=O)NCC3CCCO3)sc21 (centres undefined)	none
CC1CN(CC(=O)N2CCc3[nH]c4ccccc4c3C2)CC(C)O1 (centres undefined)	none
COc1ccccc1NC(=O)COc1ccc(CO)cc1Cl	none
Cc1csc(N/N=C/c2ccccn2)n1	L major viab 94.6
O=c1[nH]c2cc3c(cc2cc1CN(CCc1ccccc1)Cc1nnnn1C1CCCC1)OCCO3	none
NC(=O)c1ccc(NC(=O)COC(=O)c2c3c(nc4ccccc24)/C(=C\c2cccs2)CCC3)cc1	WT yeast gro inh 75.5
O=C(O)COc1ccc(/C=N/NC(=O)C2CCCN2S(=O)(=O)c2ccc(Cl)cc2)cc1 (centres undefined)	none
CC1CC(C)(C)Nc2ccc(OC(=O)c3ccco3)cc21 (centres undefined)	L major viab 98.4
COc1ccc(C(=O)C2CCCN(C(=O)C3=CCCC3)C2)c(C)c1 (centres undefined)	none
COc1ccc(CNCc2cccc(Oc3ccccc3)c2)cc1	L major viab 87.1
CCOCCN1CCN(C(=O)CN2CCCC2=O)CC1	none
COc1ccc(NC(=O)CC2(Cc3ccccc3)CCOC(C)(C)C2)cc1 (centres undefined)	L major viab 55
CC(C)NC[C@@H](O)c1ccc(O)c(O)c1	G6PDH CS 63, Diaph inh CS 62

Assay outcomes as filed in PubChem.
